# According to ChEMBL document CHEMBL3414513, “Synthesis and biological evaluation of betulonic acid derivatives as antitumor agents” (Eur J Med Chem, 2015):
# Calls of active or inactive are those of the source. The rule behind the calls is not given here.
# Key:
# MGC-803 [1] = experiment: Induction of apoptosis in human MGC803 cells at 10 uM by Annexin V-FITC/propidium iodide staining-based flow cytometric analysis; type: functional, cell-based; conditions: TDE = time-dependent effect
# How it was run: (§1)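 MGC-803 cells were treated at 10 µM, with 36 h among the time points; HCPT 10 µM served as positive control. Cells at 1×10^6/mL were washed in cold PBS and resuspended in 500 µL binding buffer. Staining used 5 µL Annexin V-FITC plus 5 µL PI for 20 min in the dark, then flow cytometry. Apoptosis ratio is early plus late apoptotic quadrants.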
# A-375 [2] = experiment: Selectivity index, ratio of IC50 for mouse NIH/3T3 cells to IC50 for human A375 cells; type: functional
# How it was run: (§2)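 Index is the IC50 in normal NIH3T3 cells divided by the IC50 in each cancer line. […] HCPT and adriamycin were used as positive controls.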
# MGC-803 [3] = experiment: Induction of apoptosis in human MGC803 cells assessed as DNA fragmentation at 5 uM after 12 to 48 hrs by TUNEL assay; type: functional, cell-based
# How it was run: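 MGC-803 cells (5×10^4 cells/mL, 6-well) were exposed at 5 µM for 12-48 h. Controls: HCPT 10 µM for 48 h, DMSO. Colorimetric TUNEL: fixed in 4% paraformaldehyde 40 min, permeabilized on ice, endogenous peroxidase quenched with 0.3% H2O2/methanol 20 min. Then TdT plus biotin-dUTP 60 min at 37 °C, streptavidin-HRP 30 min, DAB 10 min. Brown precipitate scored by light microscopy.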
# MGC-803 [4] = experiment: Induction of apoptosis in human MGC803 cells assessed as activation of caspase-9 using Ac-LEHD-pNA as probe at 2.5 to 10 uM after 12 hrs; type: functional, cell-based
# How it was run: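 MGC-803 cells were treated at 2.5, 5 or 10 µM for 12 h. Cells were lysed on ice for 25 min and spun at 16000 g for 15 min. Supernatant was mixed with reaction buffer and Ac-LEHD-pNA and incubated at 37 °C for 2-3 h in the dark. A405 was read against a buffer blank.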
# MGC-803 [5] = experiment: Induction of apoptosis in human MGC803 cells assessed as appearance of compact condensed and crescent shaped cells at 5 uM after 12 to 48 hrs by Hoechst 33258 staining-based fluorescence microscopic analysis; type: functional, cell-based
# How it was run: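 MGC-803 cells (5×10^4 cells/mL, 6-well plates) were treated at 5 µmol/L for 12-48 h in fresh medium with 10% FBS. Controls: HCPT 10 µM for 48 h, DMSO. Cells were fixed in 4% paraformaldehyde for 10 min and stained with Hoechst 33258 for 5 min. Fluorescence microscopy used 350 nm excitation and 460 nm emission.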
# A-375 [6] = experiment: Cytotoxicity against human A375 cells after 72 hrs by MTT assay; type: functional, cell-based
# How it was run: (§3)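 Cancer lines grown in RPMI 1640 with 10% heat-inactivated FBS, 37 °C, 5% CO2. Cells trypsinized at 80-90% confluence, seeded at 2×10^3/well overnight, then given compounds (DMSO stocks diluted in medium) at various concentrations for 72 h at 37 °C. Controls: 0.1% DMSO negative, adriamycin positive. MTT (5 mg/ml) added for 4 h, formazan dissolved in SDS 12 h, A595 read. IC50 from dose-response curves.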
# Bcap37 [7] = experiment: Selectivity index, ratio of IC50 for mouse NIH/3T3 cells to IC50 for human Bcap37 cells; type: functional; how it was run: as §2
# [8] = Upregulation of p53 expression in human MGC803 cells at 2.5 to 10 uM after 12 hrs by Western blot analysis; type: functional, cell-based; conditions: MGC-803
# How it was run: (§4)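 MGC-803 cells were treated at 2.5, 5 or 10 µM for 12 h, then collected. Western blots were probed with anti-p53 and anti-Bax (1:500 to 1:1000), with β-actin as loading reference.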
# MGC-803 [9] = experiment: Cytotoxicity against human MGC803 cells after 72 hrs by MTT assay; type: functional, cell-based; how it was run: as §3
# MCF7 [10] = experiment: Cytotoxicity against human MCF7 cells after 72 hrs by MTT assay; type: functional, cell-based; how it was run: as §3
# PC-3 [11] = experiment: Selectivity index, ratio of IC50 for mouse NIH/3T3 cells to IC50 for human PC3 cells; type: functional; how it was run: as §2
# MCF7 [12] = experiment: Selectivity index, ratio of IC50 for mouse NIH/3T3 cells to IC50 for human MCF7 cells; type: functional; how it was run: as §2
# MGC-803 [13] = experiment: Selectivity index, ratio of IC50 for mouse NIH/3T3 cells to IC50 for human MGC803 cells; type: functional; how it was run: as §2
# MGC-803 [14] = experiment: Induction of apoptosis in human MGC803 cells at 5 uM after 12 to 48 hrs by acridine orange/ethidium bromide staining-based fluorescence microscopic analysis; type: functional, cell-based
# How it was run: (§5)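 MGC-803 cells at 5×10^4 cells/mL were seeded in 6-well plates. Medium was replaced with fresh medium plus 10% FBS containing compound, 5 µM for 12-48 h. Controls: HCPT 10 µM for 48 h, DMSO. Cells were washed with PBS and the coverslip was inverted onto 20 µL AO/EB stain (100 µg/mL). Fluorescence microscopy scored live, early apoptotic, late apoptotic and necrotic nuclei.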
# Bcap37 [15] = experiment: Cytotoxicity against human Bcap37 cells after 72 hrs by MTT assay; type: functional, cell-based; how it was run: as §3
# [16] = Upregulation of Bax expression in human MGC803 cells at 2.5 to 10 uM after 12 hrs by Western blot analysis; type: functional, cell-based; conditions: MGC-803; how it was run: as §4
# MGC-803 [17] = experiment: Induction of apoptosis in human MGC803 cells assessed as apoptosis ratio at 10 uM after 36 hrs by Annexin V-FITC/propidium iodide staining-based flow cytometric analysis; type: functional; how it was run: as §1
# MGC-803 [18] = experiment: Induction of apoptosis in human MGC803 cells assessed as activation of caspase-3 using Ac-[…]-pNA as probe at 2.5 to 10 uM after 12 hrs; type: functional, cell-based
# How it was run: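 MGC-803 cells were treated at 2.5, 5 or 10 µM for 12 h. Cells (1×10^6/mL) were washed in cold PBS, lysed on ice for 25 min and spun at 18000 g for 15 min. Supernatant was mixed with reaction buffer and Ac-[…]-pNA and incubated at 37 °C for 2-3 h in the dark. A405 was read against a lysis/reaction buffer blank.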
# PC-3 [19] = experiment: (§6) Cytotoxicity against human PC3 cells after 72 hrs by MTT assay; type: functional, cell-based
# How it was run: as §3, with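 “Cells” for “Cancer lines grown in RPMI 1640 with 10% heat-inactivated FBS, 37 °C, 5% CO2. Cells”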
# [20] = as §6; type: functional, cell-based; conditions: PC-3, 72 h
# How it was run: as §3, with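 “Cells” for “Cancer lines grown in RPMI 1640 with 10% heat-inactivated FBS, 37 °C, 5% CO2. Cells”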
# MGC-803 [21] = experiment: Induction of apoptosis in human MGC803 cells assessed as necrotic cells at 5 uM after 12 to 48 hrs by acridine orange/ethidium bromide staining-based fluorescence microscopic analysis; type: functional, cell-based; how it was run: as §5
smiles,measurement,setting,value
C=C(C)[C@@H]1CC[C@]2(C(=O)OCCCCN3CCCCC3)CC[C@]3(C)[C@H](CC[C@@H]4[C@@]5(C)CCC(=O)C(C)(C)[C@@H]5CC[C@]43C)[C@@H]12,Activity,MGC-803 [1],tde
same,Ratio IC50,A-375 [2],3.41
same,Activity,MGC-803 [3],Active
same,Activity,MGC-803 [4],Active
same,Activity,MGC-803 [5],Active
same,Activity,A-375 [6],Dose-dependent effect
same,IC50,"A-375 [6]; A-375, 72 h",7.8 µM
same,Ratio IC50,Bcap37 [7],6.33
same,Activity,[8],Active
same,Activity,MGC-803 [9],Dose-dependent effect
same,IC50,"MGC-803 [9]; MGC-803, 72 h",3.6 µM
same,Activity,MCF7 [10],Dose-dependent effect
same,IC50,"MCF7 [10]; MCF7, 72 h",5.2 µM
same,Ratio IC50,PC-3 [11],4.75
same,Ratio IC50,MCF7 [12],5.11
same,Ratio IC50,MGC-803 [13],7.38
same,Activity,MGC-803 [14],Active
same,Activity,Bcap37 [15],Dose-dependent effect
same,IC50,"Bcap37 [15]; Bcap37, 72 h",4.2 µM
same,Activity,[16],Active
same,Activity,MGC-803 [17],28.33%
same,Activity,MGC-803 [18],Active
same,Activity,PC-3 [19],Dose-dependent effect
same,IC50,[20],5.6 µM
same,Activity,MGC-803 [21],inactive
